Laboratory results taken from paper PMC7581536 (Journal of pharmaceutical and biomedical analysis, 2020).

Experiments:
KDMs = settings: ref [18]–[19]; cited from earlier work
[1] = Pharmacokinetic study of JIB-04 in rats after i.v. and oral administration; assay type: in vivo, rat
Summary of the method: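 Male adult SD rats with jugular vein cannulas. IV: single 5 mg/kg via jugular vein (n=5) as aqueous suspension in 12.5% cremophor EL/12.5% DMSO; blood at 2 min–24 h. Oral: single 15 mg/kg (n=6); blood at 5 min–24 h. Heparinised plasma (4000 rpm, 15 min) held at −80°C. 20 µL plasma precipitated with ACN (5 ng/mL IS, 0.1% acetic acid); UHPLC-MS/MS MRM; non-compartmental analysis per rat.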

[2] = Stability of JIB-04 in rat plasma; assay type: in vitro ADME; settings: for RE (deviation from nominal concentration) / Calculated Concentration Mean ± SD: rat plasma; for Calculated Concentration Mean ± SD: n=6
Summary of the method: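 Blank rat plasma spiked to 0.5, 1, 50 and 800 ng/mL, six replicates per condition. Held 18 h on bench at room temperature, 24 h in auto-sampler tray, or 3 months at −80°C. Freeze-thaw: three cycles of 2–3 h room-temperature thaw and 12–24 h at −80°C. Quantified against a same-day calibration curve; accuracy as RE%, precision as CV%.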

[3] = Stability of stock solutions; assay type: physicochemical; settings: stock solution (DMSO/ACN or ACN), 6 months at −20°C
Summary of the method: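 Test compound stock at 2 mg/mL: 10 mg dissolved in 0.5 mL DMSO, then diluted with ACN. Internal standard stock at 100 µg/mL in ACN. Both kept at −20°C for 6 months.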

[4] = Non-specific binding to plastic centrifuge tubes; assay type: physicochemical; settings: neat solution, water as matrix
KDM5A = settings: secondary targets KDM4D/4B/4A/6B/4C; ref [18], [20]–[21]; cited from earlier work
HIV-1 = settings: T cell lines, via inhibition of SHMT2; ref [23]; cited from earlier work
[5] = rats, oral 15 mg/kg, n=6, NCA (apparent)
[6] = auto-sampler (10 °C 24hr), nominal 0.5 ng/mL
[7] = auto-sampler (10 °C 24hr), nominal 1 ng/mL
[8] = auto-sampler (10 °C 24hr), nominal 50 ng/mL
[9] = auto-sampler (10 °C 24hr), nominal 800 ng/mL
[10] = bench top (18hr, RT), nominal 0.5 ng/mL
[11] = bench top (18hr, RT), nominal 1 ng/mL
[12] = bench top (18hr, RT), nominal 50 ng/mL
[13] = bench top (18hr, RT), nominal 800 ng/mL
[14] = long-term (−80 °C, 3 months), nominal 0.5 ng/mL
[15] = long-term (−80 °C, 3 months), nominal 1 ng/mL
[16] = long-term (−80 °C, 3 months), nominal 50 ng/mL
[17] = long-term (−80 °C, 3 months), nominal 800 ng/mL

SMILES: Clc1ccc(NN=C(c2ccccc2)c2ccccn2)nc1 (single isomer, unassigned) [Z-isomer]
- activity against KDMs (KDMs): inactive

SMILES: Clc1ccc(N/N=C(\c2ccccc2)c2ccccn2)nc1 [JIB-04]
- concentrations in pharmacokinetic samples ([1]; rat plasma, i.v. and oral samples): 2 to 6000 ng/mL
- plasma concentration ([1]; rats, i.v. 5 mg/kg, after 24 h): 3.0 ± 1.0 ng/mL
- plasma concentration ([1]; rats, i.v. 5 mg/kg, at 2 min): 5270 ± 527.2 ng/mL
- AUC 0→24 ([1]; rats, i.v. 5 mg/kg, n=5, NCA): 3661.6 ± 371.4 ng·h/mL
- AUC 0→inf ([1]; rats, i.v. 5 mg/kg, n=5, NCA): 3678.2 ± 369.0 ng·h/mL
- CL ([1]; rats, i.v. 5 mg/kg, n=5, NCA): 22.845 ± 2.362 mL/min/kg
- Half-life ([1]; rats, i.v. 5 mg/kg, n=5, NCA): 3.70 ± 0.5 h
- MRT ([1]; rats, i.v. 5 mg/kg, n=5, NCA): 2.6 ± 0.3 h
- Vd ([1]; rats, i.v. 5 mg/kg, n=5, NCA): 7.3576 ± 1.5306 L/kg
- E/Z ratio in plasma ([1]; rats, i.v. samples, 5 min): 72
- E/Z ratio in plasma ([1]; rats, i.v. samples, 2 h): 27
- E/Z ratio in plasma ([1]; rats, i.v. samples, 24 h): 0.6
- time to reach Cmax (range among subjects) ([1]; rats, oral 15 mg/kg): 0.5 ~ 4 h
- oral bioavailability (F) ([1]; rats, oral 15 mg/kg vs i.v. 5 mg/kg): 44.4%
- AUC 0→24 ([1]; rats, oral 15 mg/kg, n=6, NCA): 4880.8 ± 1015.3 ng·h/mL
- AUC 0→inf ([1]; rats, oral 15 mg/kg, n=6, NCA): 4904.7 ± 1019.7 ng·h/mL
- Cmax ([1]; rats, oral 15 mg/kg, n=6, NCA): 812.7 ± 201.2 ng/mL
- Half-life ([1]; rats, oral 15 mg/kg, n=6, NCA): 3.2 ± 0.2 h
- MRT ([1]; rats, oral 15 mg/kg, n=6, NCA): 4.4 ± 0.3 h
- Tmax ([1]; rats, oral 15 mg/kg, n=6, NCA): 1.5 ± 1.4 h
- CL [1, 5]: 53.903 ± 1.27 mL/min/kg
- Vd [1, 5]: 14.9234 ± 3.6699 L/kg
- plasma concentration ([1]; rats, oral 15 mg/kg, within 5 min): 122.9 ± 51.0 ng/mL
- E/Z ratio in plasma ([1]; rats, oral samples, 5 min): 40
- E/Z ratio in plasma ([1]; rats, oral samples, 2 h): 9
- E/Z ratio in plasma ([1]; rats, oral samples, 24 h): 2.3
- RE (deviation from nominal concentration) [2, 6]: −3.2%
- Calculated Concentration Mean ± SD [2, 6]: 0.48 ± 0.01 ng/mL
- RE (deviation from nominal concentration) [2, 7]: −3.5%
- Calculated Concentration Mean ± SD [2, 7]: 0.97 ± 0.06 ng/mL
- RE (deviation from nominal concentration) [2, 8]: −2.7%
- Calculated Concentration Mean ± SD [2, 8]: 48.6 ± 3.3 ng/mL
- RE (deviation from nominal concentration) [2, 9]: −0.1%
- Calculated Concentration Mean ± SD [2, 9]: 799.0 ± 17.5 ng/mL
- RE (deviation from nominal concentration) [2, 10]: 1.6%
- Calculated Concentration Mean ± SD [2, 10]: 0.51 ± 0.02 ng/mL
- RE (deviation from nominal concentration) [2, 11]: −6.9%
- Calculated Concentration Mean ± SD [2, 11]: 0.93 ± 0.05 ng/mL
- RE (deviation from nominal concentration) [2, 12]: −6.4%
- Calculated Concentration Mean ± SD [2, 12]: 46.8 ± 0.7 ng/mL
- RE (deviation from nominal concentration) [2, 13]: 2.4%
- Calculated Concentration Mean ± SD [2, 13]: 819.0 ± 26.0 ng/mL
- RE (deviation from nominal concentration) ([2]; freeze and thaw (−80 °C to RT), nominal 0.5 ng/mL): 1.4%
- RE (deviation from nominal concentration) ([2]; freeze and thaw (−80 °C to RT), nominal 1 ng/mL): −0.8%
- RE (deviation from nominal concentration) ([2]; freeze and thaw (−80 °C to RT), nominal 50 ng/mL): −2.1%
- RE (deviation from nominal concentration) ([2]; freeze and thaw (−80 °C to RT), nominal 800 ng/mL): −0.9%
- Calculated Concentration Mean ± SD ([2]; freeze and thaw (−80 °C to RT), three cycles, nominal 0.5 ng/mL): 0.51 ± 0.01 ng/mL
- Calculated Concentration Mean ± SD ([2]; freeze and thaw (−80 °C to RT), three cycles, nominal 1 ng/mL): 0.99 ± 0.03 ng/mL
- Calculated Concentration Mean ± SD ([2]; freeze and thaw (−80 °C to RT), three cycles, nominal 50 ng/mL): 49.0 ± 1.3 ng/mL
- Calculated Concentration Mean ± SD ([2]; freeze and thaw (−80 °C to RT), three cycles, nominal 800 ng/mL): 793.0 ± 16.2 ng/mL
- RE (deviation from nominal concentration) [2, 14]: −6.7%
- Calculated Concentration Mean ± SD [2, 14]: 0.47 ± 0.02 ng/mL
- RE (deviation from nominal concentration) [2, 15]: −6.9%
- Calculated Concentration Mean ± SD [2, 15]: 0.93 ± 0.05 ng/mL
- RE (deviation from nominal concentration) [2, 16]: −5.6%
- Calculated Concentration Mean ± SD [2, 16]: 47.2 ± 1.3 ng/mL
- RE (deviation from nominal concentration) [2, 17]: −6.9%
- Calculated Concentration Mean ± SD [2, 17]: 745.0 ± 20.8 ng/mL
- storage stability of plasma samples ([2]; stored at −80 °C for as long as 3 months): without apparent alteration
- degradation in rat plasma ([2]; under the experimental conditions (Table 4)): no significant degradation
- stability of stock solution [3]: stable
- non-specific binding to plastic centrifuge tubes [4]: strongly binding
- inhibitory activity against KDM5A (KDM5A): maximal inhibitory activity
- block of HIV-1 Tat expression, transactivation, and virus replication (HIV-1): potently and selectively blocks
